Reference: ChEMBL document CHEMBL1649574, “Prevalence and characterization of heterogeneous vancomycin-intermediate Staphylococcus aureus isolates from 14 cities in China” (2009)
Values after ≈ are worked out from the molar mass of the structure shown.

Key:
[1] = test system: Staphylococcus aureus; assay: Antimicrobial activity against SCCmec type III vancomycin-intermediate Staphylococcus aureus isolate bd4768 by broth microdilution method
[2] = test system: Staphylococcus aureus; assay: Antimicrobial activity against heterogeneous vancomycin-intermediate Staphylococcus aureus assessed as intermediate isolates by broth microdilution method; type: functional
Method in brief: (§1)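 Daptomycin MICs by broth microdilution in BBL broth with calcium chloride added to a final calcium of 50 mg/liter, checked by biochemical analysis. Tested on the 200 MRSA blood isolates, grouped as hVISA/VISA or VSSA by PAP-AUC ratio relative to Mu3.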

[3] = test system: Staphylococcus aureus; assay: Antimicrobial activity against SCCmec type III vancomycin-intermediate Staphylococcus aureus isolate b6k7974 by broth microdilution method; type: functional
Method in brief: (§2)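 Daptomycin MICs on the blood MRSA isolates were done by broth microdilution. The broth was supplemented with calcium chloride to a final calcium of 50 mg/liter, confirmed by biochemical analysis. Isolates were grouped by PAP-AUC ratio relative to Mu3 (VSSA <0.9; hVISA 0.9 to 1.3; VISA ≥1.3).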

[4] = test system: Staphylococcus aureus; assay: Antimicrobial activity against vancomycin-susceptible Staphylococcus aureus assessed as growth inhibition at 0.25 times MIC; type: functional; parameters: scale not given: the % may be the effect or the level left
[5] = test system: Staphylococcus aureus; assay: Antimicrobial activity against SCCmec type III vancomycin-intermediate Staphylococcus aureus isolate b5k3578 by broth microdilution method
[6] = test system: Staphylococcus aureus; assay: Antimicrobial activity against SCCmec type IV vancomycin-intermediate Staphylococcus aureus isolate 06b41 by broth microdilution method; type: functional; method in brief: as §2
[7] = test system: Staphylococcus aureus; assay: Antimicrobial activity against vancomycin-susceptible Staphylococcus aureus assessed as growth inhibition at 2 times MIC; type: functional; parameters: scale not given: the % may be the effect or the level left
[8] = test system: Staphylococcus aureus; assay: Antimicrobial activity against vancomycin-susceptible Staphylococcus aureus assessed as growth inhibition at 4 times MIC; type: functional; parameters: scale not given: the % may be the effect or the level left
[9] = test system: Staphylococcus aureus; assay: Antimicrobial activity against vancomycin-susceptible Staphylococcus aureus by broth microdilution method; type: functional; method in brief: as §2
[10] = test system: Staphylococcus aureus; assay: Antimicrobial activity against SCCmec type II vancomycin-intermediate Staphylococcus aureus isolate 4sy32 by broth microdilution method
[11] = test system: Staphylococcus aureus; assay: Antimicrobial activity against SCCmec type III vancomycin-intermediate Staphylococcus aureus isolate gz06051 by broth microdilution method
[12] = test system: Staphylococcus aureus; assay: Antimicrobial activity against heterogeneous vancomycin-intermediate Staphylococcus aureus by broth microdilution method; type: functional; method in brief: as §2
[13] = test system: Staphylococcus aureus; assay: Antimicrobial activity against vancomycin-susceptible Staphylococcus aureus assessed as growth inhibition at 16 times MIC; type: functional; parameters: scale not given: the % may be the effect or the level left
[14] = test system: Staphylococcus aureus; assay: Antimicrobial activity against SCCmec type II vancomycin-intermediate Staphylococcus aureus isolate 4sy39 by broth microdilution method
[15] = test system: Staphylococcus aureus; assay: Antimicrobial activity against SCCmec type III vancomycin-intermediate Staphylococcus aureus isolate b3k2345 by broth microdilution method
[16] = test system: Staphylococcus aureus; assay: Antimicrobial activity against SCCmec type III vancomycin-intermediate Staphylococcus aureus isolate 5zjsau3 by broth microdilution method
[17] = test system: Staphylococcus aureus; assay: Antimicrobial activity against heterogeneous vancomycin-intermediate Staphylococcus aureus assessed as growth inhibition at 0.125 times MIC; type: functional; parameters: scale not given: the % may be the effect or the level left
[18] = test system: Staphylococcus aureus; assay: Antimicrobial activity against heterogeneous vancomycin-intermediate Staphylococcus aureus assessed as growth inhibition at 0.5 times MIC; type: functional; parameters: scale not given: the % may be the effect or the level left
[19] = test system: Staphylococcus aureus; assay: Antimicrobial activity against SCCmec type III vancomycin-intermediate Staphylococcus aureus isolate xa07029 by broth microdilution method
[20] = test system: Staphylococcus aureus; assay: Antimicrobial activity against SCCmec type III vancomycin-intermediate Staphylococcus aureus isolate 15b52 by broth microdilution method
[21] = test system: Staphylococcus aureus; assay: Antimicrobial activity against SCCmec type II vancomycin-intermediate Staphylococcus aureus isolate sh06024 by broth microdilution method
[22] = test system: Staphylococcus aureus; assay: Antimicrobial activity against vancomycin-susceptible Staphylococcus aureus assessed as growth inhibition at 0.125 times MIC; type: functional; parameters: scale not given: the % may be the effect or the level left
[23] = test system: Staphylococcus aureus; assay: Antimicrobial activity against SCCmec type III vancomycin-intermediate Staphylococcus aureus isolate b5k3529 by broth microdilution method
[24] = test system: Staphylococcus aureus; assay: Antimicrobial activity against SCCmec type III vancomycin-intermediate Staphylococcus aureus isolate gs07022 by broth microdilution method
[25] = test system: Staphylococcus aureus; assay: Antimicrobial activity against SCCmec type II vancomycin-intermediate Staphylococcus aureus isolate 6zjsau7 by broth microdilution method
[26] = test system: Staphylococcus aureus; assay: Antimicrobial activity against SCCmec type II vancomycin-intermediate Staphylococcus aureus isolate 07b63 by broth microdilution method
[27] = test system: Staphylococcus aureus; assay: Antimicrobial activity against SCCmec type III vancomycin-intermediate Staphylococcus aureus isolate b4k6307 by broth microdilution method
[28] = test system: Staphylococcus aureus; assay: Antimicrobial activity against SCCmec type III vancomycin-intermediate Staphylococcus aureus isolate zj07028 by broth microdilution method
[29] = test system: Staphylococcus aureus; assay: Antimicrobial activity against vancomycin-intermediate Staphylococcus aureus by broth microdilution method
[30] = test system: Staphylococcus aureus; assay: Antimicrobial activity against heterogeneous vancomycin-intermediate Staphylococcus aureus assessed as growth inhibition at 0.25 times MIC; type: functional; parameters: scale not given: the % may be the effect or the level left
[31] = test system: Staphylococcus aureus; assay: Antimicrobial activity against heterogeneous vancomycin-intermediate Staphylococcus aureus assessed as growth inhibition at 2 times MIC; type: functional; parameters: scale not given: the % may be the effect or the level left
[32] = test system: Staphylococcus aureus; assay: Antimicrobial activity against SCCmec type II vancomycin-intermediate Staphylococcus aureus isolate b2k4781 by broth microdilution method
[33] = test system: Staphylococcus aureus; assay: Antimicrobial activity against SCCmec type III vancomycin-intermediate Staphylococcus aureus isolate b6k1642 by broth microdilution method
[34] = test system: Staphylococcus aureus; assay: Antimicrobial activity against SCCmec type III vancomycin-intermediate Staphylococcus aureus isolate b2k3421 by broth microdilution method
[35] = test system: Staphylococcus aureus; assay: Antimicrobial activity against SCCmec type III vancomycin-intermediate Staphylococcus aureus isolate 13b16 by broth microdilution method
[36] = test system: Staphylococcus aureus; assay: Antimicrobial activity against vancomycin-susceptible Staphylococcus aureus assessed as growth inhibition at 0.5 times MIC; type: functional; parameters: scale not given: the % may be the effect or the level left
[37] = test system: Staphylococcus aureus; assay: Antimicrobial activity against vancomycin-susceptible Staphylococcus aureus assessed as growth inhibition at MIC; type: functional; parameters: scale not given: the % may be the effect or the level left
[38] = test system: Staphylococcus aureus; assay: Antimicrobial activity against heterogeneous vancomycin-susceptible Staphylococcus aureus assessed as susceptible isolates by broth microdilution method; type: functional; method in brief: as §1
[39] = test system: Staphylococcus aureus; assay: Antimicrobial activity against SCCmec type III vancomycin-intermediate Staphylococcus aureus isolate gz06040 by broth microdilution method
[40] = test system: Staphylococcus aureus; assay: Antimicrobial activity against heterogeneous vancomycin-intermediate Staphylococcus aureus assessed as growth inhibition at 4 times MIC; type: functional; parameters: scale not given: the % may be the effect or the level left
[41] = test system: Staphylococcus aureus; assay: Antimicrobial activity against SCCmec type III vancomycin-intermediate Staphylococcus aureus isolate gz07030 by broth microdilution method
[42] = test system: Staphylococcus aureus; assay: Antimicrobial activity against heterogeneous vancomycin-intermediate Staphylococcus aureus assessed as susceptible isolates by broth microdilution method; type: functional; method in brief: as §1
[43] = test system: Staphylococcus aureus; assay: Antimicrobial activity against heterogeneous vancomycin-susceptible Staphylococcus aureus assessed as intermediate isolates by broth microdilution method; type: functional; method in brief: as §1
[44] = test system: Staphylococcus aureus; assay: Antimicrobial activity against SCCmec type III vancomycin-intermediate Staphylococcus aureus isolate sh07043 by broth microdilution method; type: functional; method in brief: as §2
[45] = test system: Staphylococcus aureus; assay: Antimicrobial activity against heterogeneous vancomycin-intermediate Staphylococcus aureus assessed as growth inhibition at 16 times MIC; type: functional; parameters: scale not given: the % may be the effect or the level left
[46] = test system: Staphylococcus aureus; assay: Antimicrobial activity against heterogeneous vancomycin-intermediate Staphylococcus aureus assessed as growth inhibition at MIC; type: functional; parameters: scale not given: the % may be the effect or the level left
[47] = test system: Staphylococcus aureus; assay: Antimicrobial activity against SCCmec type III vancomycin-intermediate Staphylococcus aureus isolate 11b091 by broth microdilution method
[48] = test system: Staphylococcus aureus; assay: Antimicrobial activity against SCCmec type III vancomycin-intermediate Staphylococcus aureus isolate b3k5923 by broth microdilution method

With `CCCCCCCCCC(=O)N[C@@H](Cc1c[nH]c2ccccc12)C(=O)N[C@H](CC(N)=O)C(=O)N[C@@H](CC(=O)O)C(=O)N[C@@H]1C(=O)NCC(=O)N[C@@H](CCCN)C(=O)N[C@@H](CC(=O)O)C(=O)N[C@H](C)C(=O)N[C@@H](CC(=O)O)C(=O)NCC(=O)N[C@H](CO)C(=O)N[C@@H]([C@H](C)CC(=O)O)C(=O)N[C@@H](CC(=O)c2ccccc2N)C(=O)O[C@@H]1C` the MIC [1] was 0.5 µg/mL (≈ 0.309 µM), the Activity [2] was 0% and the MIC [3] was 1 µg/mL (≈ 0.617 µM). For the same compound, the Activity [4] was 10.7%, the MIC [5] was 0.5 µg/mL (≈ 0.309 µM) and the MIC [6] was 1 µg/mL (≈ 0.617 µM). The Activity [7] was 100%, the Activity [8] was 100% and the MIC50 [9] was 0.5 µg/mL (≈ 0.309 µM). For the same compound, the MIC90 [9] was 0.5 µg/mL (≈ 0.309 µM), the MIC [10] was 0.5 µg/mL (≈ 0.309 µM) and the MIC [11] was 0.25 µg/mL (≈ 0.154 µM). For the same compound, the MIC50 [12] was 0.5 µg/mL (≈ 0.309 µM), the MIC90 [12] was 1 µg/mL (≈ 0.617 µM) and the Activity [13] was 100%. The MIC [14] was 0.5 µg/mL (≈ 0.309 µM), the MIC [15] was 0.5 µg/mL (≈ 0.309 µM) and the MIC [16] was 0.5 µg/mL (≈ 0.309 µM). The Activity [17] was 0%, the Activity [18] was 88.9% and the MIC [19] was 0.5 µg/mL (≈ 0.309 µM). The MIC [20] was 0.5 µg/mL (≈ 0.309 µM), the MIC [21] was 0.5 µg/mL (≈ 0.309 µM) and the Activity [22] was 0.58%. The MIC [23] was 0.5 µg/mL (≈ 0.309 µM), the MIC [24] was 0.5 µg/mL (≈ 0.309 µM) and the MIC [25] was 0.25 µg/mL (≈ 0.154 µM). The MIC [26] was 0.5 µg/mL (≈ 0.309 µM), the MIC [27] was 0.25 µg/mL (≈ 0.154 µM) and the MIC [28] was 0.5 µg/mL (≈ 0.309 µM). For the same compound, the MIC [29] was 0.5 µg/mL (≈ 0.309 µM), the Activity [30] was 14.8% and the Activity [31] was 100%. It also gave an MIC [32] of 0.5 µg/mL (≈ 0.309 µM), an MIC [33] of 0.5 µg/mL (≈ 0.309 µM) and an MIC [34] of 0.5 µg/mL (≈ 0.309 µM). It also gave an MIC [35] of 0.5 µg/mL (≈ 0.309 µM), an Activity [36] of 95.1% and an Activity [37] of 100%. For the same compound, the Activity [38] was 100%, the MIC [39] was 0.5 µg/mL (≈ 0.309 µM) and the Activity [40] was 100%. For the same compound, the MIC [41] was 0.5 µg/mL (≈ 0.309 µM), the Activity [42] was 100% and the Activity [43] was 0%. For the same compound, the MIC [44] was 1 µg/mL (≈ 0.617 µM), the Activity [45] was 100% and the Activity [46] was 100%. For the same compound, the MIC [47] was 0.5 µg/mL (≈ 0.309 µM) and the MIC [48] was 0.25 µg/mL (≈ 0.154 µM).
